Compounds with a hit are over-represented: about 4.9% of the library has one in this group of screens.
RAM inhibit: blocks the yeast RAM network; S. cerevisiae dse1pr::URA3 reporter, 5-FOA growth OD615, 2 d; analog-sensitive cbk1-as2 kinase mutant strain; 190,000 compounds, 1.8% hits; inhibition, % at 50 µM;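 active = inhibition above a set limit, 3 SD over mean compound inhibition, cut at about 8.4% in these data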;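 also: 0% = DMSO-only wells with no growth and 100% = 10 µM 1-NA-PP1 full growth; inhibition rescues growth on 5-FOA so higher OD means more RAM inhibition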
NPY Y1 blocker: blocks the human neuropeptide Y Y1 receptor; P25929; HEK293-CNG Y1 cells, membrane potential fluorescence; NPY at EC95, then isoproterenol; inhibition, % at 3.6 µM; 200,000 compounds, 1% hits;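 active = inhibition above the campaign mean inhibition of all tested compounds plus 3 SD, cut at about 20% in these data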;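 also: 0% = DMSO wells given NPY plus isoproterenol and 100% = isoproterenol alone without NPY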
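Assay system: HEK293 Y1/CNG channel cell line; Doses: single compound dose of 3.6 µM, 0.4% DMSO; Timing: dye 3 h, compound 60 min room temperature, stimulation 45 min; Technique: Membrane-potential fluorescent dye readout; Measure: % inhibition of NPY effect.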
NPY2 pot ag: potentiators or agonists of human neuropeptide Y receptor Y2. cells expressing NPY-Y2, potentiator/agonist read-out. activation, % at 3.6 µM. 220,000 compounds, 0.45% hits. AID 1359; in the data active = activation above about 27%;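 also: cells stimulated with NPY near EC25 plus isoproterenol at EC100; 0% = vehicle plus submaximal agonist and 100% = vehicle plus saturating agonist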
Target sequence (P49146 whole entry, looked up): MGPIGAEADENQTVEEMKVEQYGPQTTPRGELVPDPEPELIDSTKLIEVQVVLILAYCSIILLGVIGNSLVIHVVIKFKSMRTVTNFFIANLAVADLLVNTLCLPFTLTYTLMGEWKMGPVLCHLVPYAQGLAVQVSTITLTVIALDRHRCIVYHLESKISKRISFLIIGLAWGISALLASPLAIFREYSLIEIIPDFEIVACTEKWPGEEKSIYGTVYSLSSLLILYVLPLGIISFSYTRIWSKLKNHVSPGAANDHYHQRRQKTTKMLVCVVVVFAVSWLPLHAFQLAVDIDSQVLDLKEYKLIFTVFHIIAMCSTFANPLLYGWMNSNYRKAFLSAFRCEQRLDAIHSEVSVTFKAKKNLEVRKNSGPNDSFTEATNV
WT yeast gro inh: growth inhibition of WT yeast, mitochondrial fusion screen; inhibition, % at 10 µM; 190,000 compounds, 2.1% hits; mitochondrial fusion phenotypic screen, WT strain; in the data active = inhibition above about 58%; tested in S. cerevisiae
NPY Y2 blocker: antagonists of human neuropeptide Y receptor Y2 | P49146 | 140,000 compounds, 0.99% hits | inhibition, % at 2.7 µM | NPY-Y2 expressing cells, antagonist mode; in the data active = inhibition above about 17%;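 also: 0% = vehicle with agonist challenge and 100% = reference antagonist with challenge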
NPY-Y1 PAM-ag: potentiators or agonists of human neuropeptide Y receptor Y1. 220,000 compounds, 0.37% hits. P25929. activation, % at 3.6 µM. NPY-Y1 expressing cells, potentiator/agonist activation; in the data active = activation above about 33%, passing the limit was not always enough;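 also: cells stimulated with NPY at EC10 then isoproterenol at EC100; 0% = low agonist plus stimulus and 100% = saturating agonist plus stimulus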
NPY-Y1 pot conf: human NPY-Y1 potentiation or agonism, confirmation; shares compounds with NPY-Y1 PAM-ag; cell-based NPY-Y1 potentiator/agonist assay; activation, % at 3.6 µM; 280 compounds, 20% hits; AID 1546; in the data active = activation above about 45%;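 also: cells challenged with NPY at its EC10 plus isoproterenol stimulus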
NPY-Y2 counter: NPY-Y2 potentiation or agonism as NPY-Y1 counter-screen; AID 1649; 280 compounds, 20% hits; activation, % at 3.6 µM; shares compounds with NPY-Y1 PAM-ag; HEK293-CNG cells, membrane-potential fluorescence (FLIPR), 1536-well; in the data active = activation above about 33%
NPY-Y1 ag: human NPY-Y1 agonism as potentiator counter-screen; 280 compounds, 50% hits; HEK293 Y1-CNGC, membrane potential fluorescence, agonist mode; shares compounds with NPY-Y1 PAM-ag; activation, % at 3.6 µM;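 active = percent activation above the mean of DMSO-only control wells plus 3 SD of those wells, cut at about 18% in these data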;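 also: cells challenged with isoproterenol plus Ro 20-1724 with no NPY in test wells; Y1 agonism lowers isoproterenol-driven cAMP and reduces probe fluorescence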
NPY-Y2 ag: human NPY-Y2 agonism as NPY-Y1 counter-screen; shares compounds with NPY-Y1 PAM-ag; HEK293 Y2-CNGC, membrane potential fluorescence, agonist mode; activation, % at 3.6 µM; 280 compounds, 67% hits;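 active = activation above the solvent-only control wells' mean plus 3 SD, cut at about 11% in these data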;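 also: 0% = DMSO with isoproterenol and 100% = 40 nM NPY maximal response; agonism lowers cAMP so well fluorescence drops in active wells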
CNGC counter: CNG channel inhibition, counter-screen for NPY-Y1 potentiators. HEK293-CNG parental, isoproterenol cAMP, membrane potential fluorescence. inhibition, % at 3.6 µM. 280 compounds, 42% hits. shares compounds with NPY-Y1 PAM-ag;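 active = inhibition above the mean of stimulated solvent-only control wells plus 3 SD, cut at about 22% in these data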;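 also: 0% = isoproterenol-stimulated DMSO wells and 100% = unstimulated DMSO wells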
* = called active by the depositor; . = no result shown.

SMILES	RAM inhibit	NPY Y1 blocker	NPY2 pot ag	WT yeast gro inh	NPY Y2 blocker	NPY-Y1 PAM-ag	NPY-Y1 pot conf	NPY-Y2 counter	NPY-Y1 ag	NPY-Y2 ag	CNGC counter
Cc1ccc(NC(=O)CSc2nc3nc(C)cc(C)c3c(=O)[nH]2)cc1	1	6	7	-14	1	24	.	.	.	.	.
C=CC(=O)N1c2ccccc2Sc2ccc(NC(=O)OCC)cc21	5	-3	20	-22	3	42*	24	17	20*	13*	15
COc1ccc(C(=O)NNC(=O)C2CCCN(C3CC(=O)N(c4ccccc4)C3=O)C2)cc1 (configuration not stated)	.	.	-12	.	.	13	.	.	.	.	.
C/C(=N\OC(=O)c1c(-c2ccccc2Cl)noc1C)c1ccncc1	0	-6	-10	-8	.	-21	.	.	.	.	.
COc1ccccc1Oc1ccc2c(c1)C(=O)N(c1cccc3ncccc13)C2=O	2	-1	24	-4	1	43*	1	12	1	-5	-13
CC1CCN(c2ncnc3ccccc23)CC1	1	-6	-6	-10	3	40*	-18	-5	-23	-10	-3
O=C(COc1ccc(S(=O)(=O)NC2CCCCC2)cc1Cl)N1CCN(c2ccccc2)CC1	4	-5	15	23	-4	41*	8	8	-1	9	13
CCC(CC)c1nn2c(N)c(/C=C3\C=Nc4ccccc43)c(=O)nc2s1	.	.	12	.	.	73*	95*	82*	97*	85*	46*
Fc1ccc(-c2cc3nc(-c4ccccc4)cc(N4CCOCC4)n3n2)cc1	2	3	2	.	5	4	.	.	.	.	.
COC(=O)N/N=C/c1cn(Cc2ccccc2Cl)c2ccccc12	0	-2	18	-25	-2	19	.	.	.	.	.
Cc1ccc(O)c(-c2cc3ccccc3[nH]2)c1	0	-11	26	18	-5	47*	38	32	38*	42*	31*
CCCCn1nnc(NC(=O)C(c2ccccc2)c2ccccc2)n1	1	2	-17	1	.	64*	-8	-5	-2	7	0
CC(C)(C)Nc1nc(Cl)nc(N(C#N)CN2C(=O)c3ccccc3S2(=O)=O)n1	0	-2	9	2	.	65*	46*	28	39*	29*	22*
Cc1cc(OC(F)F)ccc1NC(=O)Nc1ccc([N+](=O)[O-])cc1	5	-13	29	12	-6	59*	36	29	25*	28*	31*
N#CC(C#N)=NNc1ccc([N+](=O)[O-])cc1	.	.	33	.	.	51*	40	32	37*	36*	32*
Cc1ccc(-c2nnc(-c3ccc(NC(=O)Cc4cccs4)cc3)o2)cc1	0	3	0	8	0	50*	-22	-9	-13	3	0
COc1ccccc1/C=c1\sc2nc(-c3ccco3)nn2c1=O	1	1	0	-11	0	1	.	.	.	.	.
COC(=O)c1cc(C(=O)c2ccc(Cl)cc2)n2c(=O)/c(=C\N(C)C)sc12	5	-9	16	2	.	35*	14	12	19*	12*	11
COc1cccc(C2c3[nH]c4ccccc4c3CCN2CCCn2cccn2)c1 (configuration not stated)	-1	10	-7	-5	.	-4	.	.	.	.	.
CCn1c2ccccc2c2cc(NC(=O)c3cccc(OC)c3OC)ccc21	4	7	-13	23	2	-2	.	.	.	.	.
Clc1ccc(CSc2nnc(-c3c[nH]c4ccccc34)o2)cc1	3	6	-11	-1	10	-14	.	.	.	.	.
CC(C)CCn1c(O)c(N=NC(=O)Cn2ccc(C(F)(F)F)n2)c2ccccc21	1	2	5	-8	2	-1	.	.	.	.	.
Cc1ccc(-c2c[nH]c(=S)n2-c2ccccc2)cc1	2	5	4	9	.	9	.	.	.	.	.
CCCCCCCCCCCCCCCCn1cc[n+](CC(C)=O)c1	-2	-4	23	98	.	58*	58*	25	38*	19*	28*
COc1ccc2c(c1)c(/C=N/Nc1nc3ccccc3[nH]1)c(C)n2C	.	.	29	.	.	42*	60*	47*	42*	50*	36*
O=C1N=c2ccccc2=C1c1sc(=S)n(Cc2ccccc2Cl)c1O	.	.	-6	.	.	72*	37	38*	25*	30*	30*
Cn1c(=O)[nH]c(=O)c2c1nc(CN1CCN(c3ccc(F)cc3)CC1)n2CCCc1ccccc1	5	2	-19	-4	3	-25	.	.	.	.	.
Cn1c(=O)c(C(=O)Nc2ccccc2S(N)(=O)=O)c(O)c2ccccc21	.	.	-2	.	.	-7	.	.	.	.	.
COc1ccc(S(=O)(=O)Nc2ccccc2C(=O)Nc2nc(-c3ccc(F)cc3)cs2)cc1OC	4	-5	32	59*	4	39*	-16	9	-12	7	-5

Assay outcomes: PubChem, several laboratories
